≈ marks a conversion by molar mass, not a printed value. Calls of active or inactive are those of the source. The rule behind the calls is not given here.
Experiments:
Pseudomonas aeruginosa [1] = assay: Antibacterial activity against Pseudomonas aeruginosa PAO1 ATCC 15692 after 18 to 20 hrs by broth microdilution test; type: functional
How it was run: (§1)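 Broth microdilution in Mueller–Hinton broth: compounds in triplicate serial dilutions from 2 mM downward, inoculum about 5 × 10⁵ cfu mL⁻¹, 18–20 h at 37 °C. MIC was taken as the lowest concentration inhibiting growth. The wild-type strain was run without glucose 6-phosphate.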

Escherichia coli [2] = assay: Antibacterial activity against Escherichia coli K-12 BW25113 after 18 to 20 hrs by broth microdilution test in presence of glucose-6-phosphate; type: functional
How it was run: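 For E. coli BW25113, broth microdilution was run with glucose 6-phosphate added. Conditions: Mueller–Hinton broth, triplicate concentrations from 2 mM downward, about 5 × 10⁵ cfu mL⁻¹ inoculum, 18–20 h at 37 °C. MIC was the lowest concentration inhibiting growth.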

Pseudomonas aeruginosa [3] = assay: Binding affinity to Pseudomonas aeruginosa KdsD expressed Escherichia coli at 5 mM after 2 to 3 days by STD-NMR analysis
How it was run: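 N-His6 Pa-KdsD was expressed in E. coli M15/pREP4 (0.5 mM IPTG, 4 h), Ni-NTA purified (>95%). Ligand at 5 mM with enzyme in PBS pH 7.0, 25 °C, sampled after 0, 2 and 3 days. STD: 50 ms Gaussian pulses, 3 s saturation, on-resonance 7.9 ppm, off-resonance 40 ppm, 2 ms T1ρ filter; free-ligand reference spectra.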

Escherichia coli [4] = assay: Antibacterial activity against Escherichia coli K-12 BW25113 after 18 to 20 hrs by broth microdilution test; type: functional; how it was run: as §1
Escherichia coli [5] = assay: Antibacterial activity against Escherichia coli AS19 after 18 to 20 hrs by broth microdilution test

`CO[C@H]1O[C@H](C(=O)O)[C@@H](O)[C@@H]1O` was tested, and the MIC (Pseudomonas aeruginosa [1]) was > 2000 µM, the MIC (Escherichia coli [2]) was > 2000 µM and the Activity (Pseudomonas aeruginosa [3]) was “Active”. The MIC (Escherichia coli [4]) was > 2000 µM and the MIC (Escherichia coli [5]) was 250 µM (≈ 44.5 µg/mL).
In the case of `CO[C@@H]1O[C@H](C(=O)O)[C@@H](O)[C@@H]1O`, the MIC (Pseudomonas aeruginosa [1]) is reported as > 2000 µM, the MIC (Escherichia coli [2]) is reported as > 2000 µM and the Activity (Pseudomonas aeruginosa [3]) is reported as “Active”. For the same molecule, the MIC (Escherichia coli [4]) was > 2000 µM and the MIC (Escherichia coli [5]) was 250 µM (≈ 44.5 µg/mL).
For `CO[C@@H]1O[C@H](COP(=O)(O)O)[C@@H](O)[C@@H]1O`, the MIC (Pseudomonas aeruginosa [1]) was > 2000 µM, the MIC (Escherichia coli [2]) was > 2000 µM and the MIC (Escherichia coli [4]) was > 2000 µM. The MIC (Escherichia coli [5]) was 250 µM (≈ 61 µg/mL).
With `O=C(NO)[C@H](O)[C@H](O)COP(=O)(O)O` the Activity (Pseudomonas aeruginosa [3]) was “Active”.
`CO[C@H]1O[C@H](COP(=O)(O)O)[C@@H](O)[C@@H]1O` was tested, and the MIC (Pseudomonas aeruginosa [1]) was > 2000 µM, the MIC (Escherichia coli [2]) was > 2000 µM and the MIC (Escherichia coli [4]) was > 2000 µM. The MIC (Escherichia coli [5]) was 250 µM (≈ 61 µg/mL).
For `CC(=O)O[C@H](COP(=O)(O)O)[C@@H](O)C(=O)NO`, the Activity (Pseudomonas aeruginosa [3]) was “Active”.
`NC(=O)[C@H](O)[C@H](O)COP(=O)(O)O` was tested, and the Activity (Pseudomonas aeruginosa [3]) was “Active”.

Reference: ChEMBL document CHEMBL3232738, “Arabinose 5-phosphate isomerase as a target for antibacterial design: studies with substrate analogues and inhibitors” (2014)
